T cell HTS: T cell immune modulators affecting CD8 T cell-vesicle binding | 2C CD8+ T cell-vesicle binding, flow cytometry; stronger effect = lower value | response (vesicle binding), % at 7 µM | 330,000 tested, 0.068% active;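 active means response, share of CD8 T cells binding vesicles, and their 90th percentile fluorescence all below set limits, cut at about 80% in these data, passing the limit was not always enough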;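 further: values below 100% mean blocked vesicle binding to the CD8+ T cells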
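System: murine 2C transgenic CD8+ T lymphocytes; also added: QL9-loaded Drosophila micro-vesicles; times: binding 1.5 h at 37 °C; measured by: flow cytometry, PE anti-B7-1 (FL2) versus Alexa647 anti-CD8 (FL8), PFA-fixed; control set: Peptide-free naked vesicles (low) and QL9 vesicles with 0.7% DMSO vehicle (high)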
GRK2 aptamer HTS: blocks RNA aptamer binding to human GRK2; P25098; bead flow cytometry, FAM-aptamer displacement from GRK2; inhibition of aptamer binding, % at 10 µM; 330,000 tested, 0.59% active;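 active means inhibition of aptamer binding above 40%, roughly 3 SD of noise, on plates passing a quality check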;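 further: median bead fluorescence of bound FAM aptamer so fluorescent compounds give negative values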
Keap1 Nrf2 FP: inhibitors of human Keap1-Nrf2 protein-protein interaction | Q14145 | Keap1 Kelch-Nrf2 peptide fluorescence polarization, 1536-well | inhibition, % at 9.4 µM | 340,000 tested, 0.15% active | AID 504523; in the data active means inhibition above about 12%;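 further: human Keap1 Kelch domain with fluorescein labeled Nrf2 9mer peptide probe; higher means more block of Keap1 binding to Nrf2 peptide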
LANA DNA inh: blocks KSHV LANA C-terminal domain binding to DNA. MBP-C-LANA/FAM-LBS DNA binding, fluorescence polarization. inhibition, % at 9 µM. 340,000 tested, 0.078% active;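 active means highest replicate inhibition at or above 60% at 9 µM, even if other replicates fall short; inactive means all replicates below 60% inhibition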
EBV gp42 block: inhibitors of Epstein-Barr virus glycoprotein 42 | 220,000 tested, 0.42% active | Fluorescence polarization binding assay, mP read-out | Q1HVG2 | AID 1085 | inhibition, % (tested at 21.74 µM); in the data active means inhibition above about 50%
MEX-5 binding: C. elegans MEX-5 TCR-2 RNA binding activity; AID 1832; 300,000 tested, 0.38% active; MEX-5/FITC-TCR2 RNA binding, fluorescence polarization; stronger effect = lower value; activity score (negative = inhibition of binding), % at 10 µM; Q9XUB2;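 active means inhibition past about -25% in most replicates, and total fluorescence under double the plate's negative control median, limit read from the data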
Target sequence (Q9XUB2 whole entry, looked up): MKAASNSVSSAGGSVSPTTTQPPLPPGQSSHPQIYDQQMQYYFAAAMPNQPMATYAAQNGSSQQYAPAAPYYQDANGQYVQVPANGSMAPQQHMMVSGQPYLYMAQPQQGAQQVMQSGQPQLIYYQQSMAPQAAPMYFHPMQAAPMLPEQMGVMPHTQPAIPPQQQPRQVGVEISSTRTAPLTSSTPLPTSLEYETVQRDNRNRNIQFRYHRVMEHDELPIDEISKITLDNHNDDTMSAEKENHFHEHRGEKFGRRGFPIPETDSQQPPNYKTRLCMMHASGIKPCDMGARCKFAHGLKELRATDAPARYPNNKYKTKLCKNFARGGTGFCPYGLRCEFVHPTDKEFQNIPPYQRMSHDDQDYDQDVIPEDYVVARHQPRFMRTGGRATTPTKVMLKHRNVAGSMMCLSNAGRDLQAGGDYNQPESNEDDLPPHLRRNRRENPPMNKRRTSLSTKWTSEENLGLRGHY
GRK2 CP1: human GRK2 inhibition confirmation, cherry pick 1. shares compounds with GRK2 aptamer HTS. bead-bound GRK2, FAM-aptamer displacement, flow cytometry. aptamer displacement, % at 10 µM. 2,000 tested, 4% active. AID 504451;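 active means aptamer displacement above 40%, near three times the noise of non-fluorescent compounds, on plates passing quality checks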;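 further: negative values mostly reflect intrinsic compound fluorescence rather than true enhancement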
FAM quench CP1: aptamer fluorescence quenching in GRK2 counter-screen. shares compounds with GRK2 aptamer HTS. 2,000 tested, under 10 active. AID 504580. fluorescence response (% of DMSO), % at 10 µM. Carboxyfluorescein RNA aptamer on beads, flow cytometry quenching; stronger effect = lower value;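 active means compounds that quench the bead-bound fluorescent RNA probe, cutting fluorescence to under half of the solvent control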;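 further: counterscreen run without GRK2 so only probe quenching by compound is measured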
GRK2 CP2: human GRK2 inhibition confirmation, cherry pick 2 | inhibition of aptamer binding, % at 10 µM | AID 504782 | bead-bound GRK2, FAM-aptamer displacement, flow cytometry | 360 tested, under 10 active | shares compounds with GRK2 aptamer HTS;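 active means inhibition of aptamer binding above 40%, about triple the noise seen with nonglowing compounds, on plates passing quality control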;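 further: negative values mostly come from compounds that fluoresce themselves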
FAM quench SP: quenches fluorescent RNA aptamer, GRK2 hit artifact. shares compounds with GRK2 aptamer HTS. carboxyfluorescein RNA aptamer beads, flow cytometry quenching; stronger effect = lower value. fluorescence response vs DMSO, % at 10 µM. 360 tested, under 10 active. AID 588494;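 active means response vs DMSO under 50%, meaning signal dropped by over half, treated as fluorescence quencher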;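 further: labelled aptamer on streptavidin beads without GRK2 as a quench counter-screen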
Numbers stand for hits; – = inactive; · = no result shown. This is a sample that favours compounds with a hit; in the whole collection about 1.3% have one here.

SMILES	T cell HTS	GRK2 aptamer HTS	Keap1 Nrf2 FP	LANA DNA inh	EBV gp42 block	MEX-5 binding	GRK2 CP1	FAM quench CP1	others
Cn1c(N)c(C(=O)COC(=O)CCCN2C(=O)c3ccccc3C2=O)c(=O)n(C)c1=O	–	93	–	–	–	–	–	–
COc1cc(SC)ccc1C(=O)Nc1c(C)cccc1C	–	–	–	–	–	–	·	·
Cc1cccc(C(=O)N2CCN(c3ccc(C(F)(F)F)cn3)CC2)c1C	–	–	–	–	–	–	–	–
Cc1ccc(NC(=O)Cn2cc(C=O)c3ccccc32)cc1C	–	–	–	–	·	–	·	·
OCC1CCCN(c2nc(CN3CCCCC3)nc3scc(-c4ccccc4)c23)C1 (stereo unspecified)	–	–	–	–	–	–	–	–
CC[C@@H](C)[C@@H]1CN([C@@H](CN2CCC[C@H]2CN2C(N)=NC[C@H]2CC(C)C)C(C)C)C(=N)N1CCc1ccc(Cl)c(Cl)c1	–	–	–	–	·	·	·	·
C=CCSC1=C(C#N)C(c2ccccc2OCC)CC(=O)N1 (stereo unspecified)	–	–	–	–	–	–	–	–
CCC(=O)Nc1ccc2c(c1)ncn2-c1ccccc1OC	–	–	–	–	–	–	·	·
Cn1cc(CNCC2CCCO2)c(-c2ccc(Oc3ccccc3)cc2)n1 (stereo unspecified)	–	–	–	–	–	–	·	·
CCOc1ccc(S(=O)(=O)N2CCOCC2)cc1NC(=O)c1ccccc1F	–	–	–	–	·	–	·	·
C=CCn1c(=O)c2ccccc2n2c(=S)[nH]nc12	–	98.0	–	–	·	–	–	–
Cc1cc(=O)n2nc(N3CCCC(C(=O)NCc4ccccc4C)C3)sc2n1 (stereo unspecified)	–	–	–	–	·	–	–	–
NS(=O)(=O)c1ccc(NC(=O)CN2CCN(S(=O)(=O)/C=C/c3ccccc3)CC2)cc1	–	54	–	–	–	–	–	–
CCCCCC(=O)Nc1cccc(C2=NOC3(C2)C[C@@H](C(N)=O)N(C(=O)c2cc([N+](=O)[O-])cc([N+](=O)[O-])c2)C3)c1 (stereo partly specified)	–	–	–	–	–	–	·	·
CCCC(=O)Nc1ccc(C(=O)N/N=C2\CC(=O)CC(C)(C)C2)cc1	–	–	–	–	–	–	·	·
CCOc1cc(N2CCOCC2)c(OCC)cc1NC(=O)c1cc(S(=O)(=O)N2CCOCC2)ccc1C	–	–	–	–	·	·	–	–
CC1CCCCC1NC(=O)COC(=O)CN1C(=O)c2ccccc2C1=O (stereo unspecified)	–	–	–	–	·	·	·	·
O=C(Cc1nnc(NC(=O)c2ccccc2)s1)N/N=C/c1cccc(O)c1	–	–	–	–	·	–	·	·
O=[N+]([O-])c1ccc(N2CCN(Cc3ccccc3)CC2)nc1	–	–	–	–	–	–	·	·
CCOc1cc(N2CCOCC2)c(OCC)cc1NC(=O)c1ccc(S(C)(=O)=O)cc1	–	90	–	–	–	–	–	–
CCO[C@@H]1OC(C(=O)N2CCN(Cc3ccc4c(c3)OCO4)CC2)=C[C@H](c2csc3ccccc23)[C@H]1CCCO	–	–	–	–	–	–	·	·
CC(C)(C)c1ccc(C2C3=C(CCCC3=O)NC3=C2C(=O)c2ccccc23)cc1 (stereo unspecified)	–	51.0	–	–	–	·	–	–
CC[C@@H](C)[C@@H]1CN([C@@H](C)CN2CCC[C@H]2CN2C(N)=NC[C@H]2CC(C)C)C(=N)N1CCc1ccc(Cl)c(Cl)c1	–	84.0	–	–	·	·	·	·	GRK2 CP2=–;FAM quench SP=–
O=C(Oc1cccc2c(O)cccc12)c1ccccc1	–	42.0	–	–	–	–	–	–
Cc1cc(C)cc(NC(=S)N2CCC(NC(=O)c3ccc(F)cc3)CC2)c1	–	–	–	–	·	–	·	·
O=[N+]([O-])c1ccc(-c2cn3nc(-c4ccccc4)c(-c4ccccc4)nc3n2)cc1	–	42	·	·	111	–	–	–
CCN(CCCNC(=O)Cn1ncc2c([nH]c3ccc(C)cc32)c1=O)c1ccccc1	–	48.0	–	–	·	–	–	–

Source: PubChem BioAssay (several laboratories)
